Assays:
Beta-galactosidase = target: T1, Beta-galactosidase (Aspergillus oryzae, UniProt Q2U7N3); assay: Inhibition of Aspergillus oryzae beta-galactosidase using 2-chloro-4-nitrophenyl beta-Dgalactopyranoside as substrate by spectrophotometry
T1 sequence (Q2U7N3 whole entry): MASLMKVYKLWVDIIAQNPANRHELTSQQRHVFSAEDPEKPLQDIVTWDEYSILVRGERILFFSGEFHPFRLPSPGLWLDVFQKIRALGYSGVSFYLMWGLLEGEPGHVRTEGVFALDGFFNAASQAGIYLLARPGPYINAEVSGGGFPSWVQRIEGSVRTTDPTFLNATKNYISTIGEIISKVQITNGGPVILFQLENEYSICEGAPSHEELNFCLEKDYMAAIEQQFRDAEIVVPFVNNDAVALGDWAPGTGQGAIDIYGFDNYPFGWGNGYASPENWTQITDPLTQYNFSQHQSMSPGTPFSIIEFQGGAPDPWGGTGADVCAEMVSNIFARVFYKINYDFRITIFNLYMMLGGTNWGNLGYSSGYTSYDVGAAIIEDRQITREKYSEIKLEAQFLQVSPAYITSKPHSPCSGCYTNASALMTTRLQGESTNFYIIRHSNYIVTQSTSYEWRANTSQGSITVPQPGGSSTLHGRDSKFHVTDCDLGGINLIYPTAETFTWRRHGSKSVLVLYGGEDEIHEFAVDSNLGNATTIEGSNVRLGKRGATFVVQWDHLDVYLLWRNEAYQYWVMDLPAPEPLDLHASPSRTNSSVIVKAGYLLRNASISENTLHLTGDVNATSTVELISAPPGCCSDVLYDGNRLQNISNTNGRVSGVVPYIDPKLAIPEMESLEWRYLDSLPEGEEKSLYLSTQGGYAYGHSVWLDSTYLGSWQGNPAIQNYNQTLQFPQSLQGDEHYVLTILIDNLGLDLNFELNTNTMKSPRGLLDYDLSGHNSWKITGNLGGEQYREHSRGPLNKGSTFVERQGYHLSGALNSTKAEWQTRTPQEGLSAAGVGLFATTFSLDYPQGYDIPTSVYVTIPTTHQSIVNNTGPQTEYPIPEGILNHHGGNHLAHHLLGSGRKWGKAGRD
Outline: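 Dextrin-stabilised lyophilised A. oryzae enzyme in 50 mM acetate, pH 5.00, 30 °C, 100 μL. Substrate plus inhibitor preincubated 30 min before enzyme addition. 2-chloro-4-nitrophenolate read at 405 nm. […] For IC50, substrate was fixed, inhibitor 5 × 10⁻⁴–50 μM, read at 60 min against blanks, in duplicate.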

[1] = Inhibition of almond beta-glucosidase; set-up: species or system Prunus dulcis
[2] = Inhibition of Aspergillus niger beta-glucosidase
[3] = Inhibition of Caldicellulosiruptor saccharolyticus beta-glucosidase

Row | Compound | Ki (Beta-galactosidase) [µM] | IC50 (Beta-galactosidase) [µM] | also measured
1 | N=C1N[C@H](CO)[C@H](O)[C@H](O)[C@H]1O | 0.15 | – | –
2 | OC[C@H]1N/C(=N\CC2CC2)[C@H](O)[C@@H](O)[C@H]1O | 0.0095 | 0.00086 | –
3 | OC[C@H]1N/C(=N\CCCc2ccccc2)[C@H](O)[C@@H](O)[C@H]1O | 0.0086 | 0.036 | –
4 | OC[C@H]1N/C(=N\CC2CCCCC2)[C@H](O)[C@@H](O)[C@H]1O | 0.0113 | 0.022 | –
5 | Cc1ccccc1C/N=C1\N[C@H](CO)[C@H](O)[C@H](O)[C@H]1O | 0.0236 | – | –
6 | OC[C@H]1N/C(=N\CC2CCCCCC2)[C@H](O)[C@@H](O)[C@H]1O | 0.0063 | 0.036 | –
7 | OC[C@H]1N/C(=N\Cc2ccc(C(F)(F)F)cc2)[C@H](O)[C@@H](O)[C@H]1O | 0.0157 | – | –
8 | OC[C@H]1N/C(=N\Cc2ccc(F)cc2)[C@H](O)[C@@H](O)[C@H]1O | 0.0101 | – | –
9 | OC[C@H]1N/C(=N\Cc2cccc(F)c2)[C@H](O)[C@@H](O)[C@H]1O | 0.0203 | – | –
10 | O=C1N[C@H](CO)[C@H](O)[C@H](O)[C@H]1O | 0.615 | – | –
11 | OC[C@H]1N/C(=N\C2CC2)[C@H](O)[C@@H](O)[C@H]1O | 0.0319 | – | –
12 | COc1ccc(C/N=C2\N[C@H](CO)[C@H](O)[C@H](O)[C@H]2O)cc1 | 0.0171 | – | –
13 | Cc1cccc(C/N=C2\N[C@H](CO)[C@H](O)[C@H](O)[C@H]2O)c1 | 0.0294 | – | –
14 | CC(C)(C)c1ccc(C/N=C2\N[C@H](CO)[C@H](O)[C@H](O)[C@H]2O)cc1 | 0.0206 | – | –
15 | CCCCCCC/N=C1\N[C@H](CO)[C@H](O)[C@H](O)[C@H]1O | 0.0108 | 0.107 | –
16 | CCC/N=C1\N[C@H](CO)[C@H](O)[C@H](O)[C@H]1O | 0.149 | – | –
17 | OC[C@H]1N/C(=N/CCc2ccccc2)[C@H](O)[C@@H](O)[C@H]1O | – | – | Ki [1]: ≤ 0.0012 µM; Ki [2]: ≤ 0.0012 µM; Ki [3]: ≤ 0.0012 µM
18 | Cc1ccc(C/N=C2\N[C@H](CO)[C@H](O)[C@H](O)[C@H]2O)cc1 | 0.008 | 0.036 | –
19 | OC[C@H]1N/C(=N\Cc2ccccc2)[C@H](O)[C@@H](O)[C@H]1O | 0.0211 | – | –
20 | OC[C@H]1N/C(=N\Cc2ccccc2F)[C@H](O)[C@@H](O)[C@H]1O | 0.0161 | – | –
21 | CCCCCCCCCCCC/N=C1\N[C@H](CO)[C@H](O)[C@H](O)[C@H]1O | 0.0484 | – | –
22 | CCCCC(CC)/N=C1\N[C@H](CO)[C@H](O)[C@H](O)[C@H]1O (stereo partly drawn) | 0.0078 | 0.022 | –
23 | OC[C@H]1N/C(=N\C2CCCCC2)[C@H](O)[C@@H](O)[C@H]1O | 0.602 | 4.8 | –

Source: ChEMBL document CHEMBL3352026, “Structure-activity relationship of highly potent galactonoamidine inhibitors toward β-galactosidase (Aspergillus oryzae)” (J Med Chem, 2014)
